Measured values from different studies.
Protocols differ between the studies behind these lines.
CYP1A1: Cytochrome P450 1A1 (CYP1A1, Homo sapiens, UniProt P04798)
Enoyl-[acyl-carrier-protein] reductase [NADPH] FabI: Enoyl-[acyl-carrier-protein] reductase [NADPH] FabI (Staphylococcus aureus, UniProt Q6GI75)

For `NCCCC[C@H](NC(=O)[C@@H]1CCCN1C(=O)[C@@H]1CSSC[C@H](N)C(=O)N[C@@H](Cc2ccc(O)cc2)C(=O)N[C@@H](Cc2ccccc2)C(=O)N[C@@H](CCC(N)=O)C(=O)N[C@@H](CC(N)=O)C(=O)N1)C(=O)NCC(N)=O`, the Ki was 1.8 nM (Vasopressin V1a receptor (AVPR1A, Homo sapiens, UniProt P37288); ligand displacement, radioligand; cell membranes).
With `CC[C@H](C)[C@H](NC(=O)[C@H](CCC(=O)O)NC(=O)[C@H](CC(=O)O)NC(=O)CNC(=O)[C@H](CC(C)C)NC(=O)[C@H](CCCNC(=N)N)NC(=O)[C@H](CCCNC(=N)N)NC(=O)[C@H](CC(C)C)NC(=O)CNC(=O)[C@H](CCC(N)=O)NC(=O)[C@@H](NC(=O)[C@H](CCSC)NC(=O)[C@H](Cc1c[nH]c2ccccc12)NC(=O)[C@@H](NC(=O)[C@H](CCC(=O)O)NC(=O)[C@@H]1CCCN1C(=O)[C@H](CCCNC(=N)N)NC(C)=O)[C@@H](C)CC)[C@@H](C)O)C(=O)N[C@@H](CC(N)=O)C(=O)N[C@@H](C)C(=O)N[C@@H](Cc1ccc(O)cc1)C(=O)N[C@@H](Cc1ccc(O)cc1)C(=O)N[C@@H](C)C(=O)N[C@@H](CCCNC(=N)N)C(N)=O` the Ki was 1500 nM (Bcl-2-like protein 2 (BCL2L2, Homo sapiens, UniProt Q92843); ligand displacement, FP).
`O=c1cc(-c2ccccc2)oc2c1ccc1ccccc12` has a Ki of 43 nM (CYP1A1; enzyme activity, inhibitor, fluorescence; 6 min, pH 7.6).
The Ki of `O=C(O)CCC(NC(=O)NC(CCCCNC(=O)CCCCCCC(=O)NC(CCCCNC(=O)CN1CCN(CC(=O)O)CCN(CC(=O)O)CCN(CC(=O)O)CC1)C(=O)OCc1ccccc1)C(=O)O)C(=O)O.[Ga+3]` (centres unmarked) is reported as 29 nM (Glutamate carboxypeptidase 2 (FOLH1, Homo sapiens, UniProt Q04609); enzyme activity, inhibitor, fluorescence).
With `CCc1cc(O)c(Oc2cccnc2F)cc1F` the Ki was 0.35 nM (Enoyl-[acyl-carrier-protein] reductase [NADPH] FabI; enzyme activity, inhibitor).
For `CC[C@H](C)[C@H](NC(=O)[C@H](CCC(=O)O)NC(=O)[C@H](CC(=O)O)NC(=O)CNC(=O)[C@H](CC(C)C)NC(=O)[C@H](CCCNC(=N)N)NC(=O)[C@H](CCC(N)=O)NC(=O)[C@H](CC(C)C)NC(=O)[C@H](CO)NC(=O)[C@H](CCC(N)=O)NC(=O)[C@@H](NC(=O)[C@H](CC(C)C)NC(=O)[C@H](Cc1c[nH]c2ccccc12)NC(=O)[C@@H](NC(=O)[C@H](CCC(=O)O)NC(=O)[C@@H]1CCCN1C(=O)[C@H](CCCNC(=N)N)NC(C)=O)[C@@H](C)CC)[C@@H](C)O)C(=O)N[C@@H](CC(N)=O)C(=O)N[C@@H](C)C(=O)N[C@@H](Cc1ccc(O)cc1)C(=O)N[C@@H](Cc1ccc(O)cc1)C(=O)N[C@@H](C)C(=O)N[C@@H](CCCNC(=N)N)C(N)=O`, the Ki was roughly 2700 nM (Apoptosis regulator Bcl-2 (BCL2, Homo sapiens, UniProt P10415); ligand displacement, FP).
`N#Cc1cc(Br)ccc1Oc1ccc(Cl)cc1O` has a Ki of 0.17 nM (Enoyl-[acyl-carrier-protein] reductase [NADPH] FabI; enzyme activity, inhibitor).
`COc1cc(O)c(CC=C(C)C)c(O)c1C(=O)/C=C/c1ccc(O)cc1` has a Ki of 110 nM (CYP1A1; enzyme activity, inhibitor, fluorescence; 15 min, pH 7.4).
